Screening results from PubChem BioAssay.
TRPC4 inh – blocks the mouse TRPC4 cation channel | Q9QUQ5 | HEK293 TRPC4beta/mu-opioid, DAMGO-evoked Fluo4 calcium flux; stronger effect = lower value | B-score at 10 µM | actives 0.39% (n = 300,000) | AID 2247;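 active = B-score over 3 SD under the library average, no early fluorescence shift, positive overall ratio signal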
Target sequence (Q9QUQ5 whole entry, looked up): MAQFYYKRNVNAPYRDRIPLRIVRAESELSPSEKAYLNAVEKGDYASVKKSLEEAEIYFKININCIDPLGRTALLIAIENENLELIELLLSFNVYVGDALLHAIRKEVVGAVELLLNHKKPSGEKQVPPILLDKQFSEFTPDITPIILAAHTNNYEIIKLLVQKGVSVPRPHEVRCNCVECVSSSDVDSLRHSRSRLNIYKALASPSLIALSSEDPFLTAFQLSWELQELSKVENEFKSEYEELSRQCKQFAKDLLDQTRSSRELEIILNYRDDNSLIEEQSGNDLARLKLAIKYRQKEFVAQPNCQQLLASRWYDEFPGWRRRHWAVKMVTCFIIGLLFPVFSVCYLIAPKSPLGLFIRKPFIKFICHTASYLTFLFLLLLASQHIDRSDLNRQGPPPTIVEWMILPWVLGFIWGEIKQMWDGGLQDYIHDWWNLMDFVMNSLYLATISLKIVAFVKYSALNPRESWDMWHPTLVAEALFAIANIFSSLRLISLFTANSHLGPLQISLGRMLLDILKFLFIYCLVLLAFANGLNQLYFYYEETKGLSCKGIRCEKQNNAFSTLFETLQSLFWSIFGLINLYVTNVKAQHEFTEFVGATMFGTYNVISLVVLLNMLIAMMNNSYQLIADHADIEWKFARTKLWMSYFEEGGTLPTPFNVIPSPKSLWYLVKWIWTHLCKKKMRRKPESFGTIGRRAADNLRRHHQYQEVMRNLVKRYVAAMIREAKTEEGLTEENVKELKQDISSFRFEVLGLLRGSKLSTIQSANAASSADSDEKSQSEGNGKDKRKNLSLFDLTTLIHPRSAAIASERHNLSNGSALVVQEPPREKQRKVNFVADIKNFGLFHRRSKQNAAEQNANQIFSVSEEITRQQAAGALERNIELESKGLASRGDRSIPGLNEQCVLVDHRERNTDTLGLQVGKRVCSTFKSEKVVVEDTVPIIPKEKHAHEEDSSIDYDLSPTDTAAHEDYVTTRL
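Assay system: Stable TRPC4beta/mu-opioid receptor HEK293 cells | Reagent: DAMGO in two steps, submaximal then maximal | Compound dosing: Single concentration per test compound | Signal: Fluo4 Ca2+ flux fluorescence | Evaluation: Per-well B score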
TRPC4 PAM – TRPC4 (mouse) allosteric potentiation; Q9QUQ5; HEK293 TRPC4beta/mu-opioid, DAMGO EC20, Fluo-4 Ca2+ flux; stronger effect = higher value; B-score at 10 µM; actives 0.42% (n = 310,000);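 active = B-score of calcium response area above 5 SD of library B-scores, with initial fluorescence ratio within 5 SD of library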;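 note: B-score of integrated fluorescence ratio over time as area under calcium response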
TRPC6 activator – mouse TRPC6 channel activation. actives 0.13% (n = 310,000). B-score at 10 µM. Q61143. HEK293-TRPC6 membrane potential dye fluorescence; stronger effect = higher value;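 active = B-score of the integrated fluorescence ratio above library mean plus 3 SD, and starting fluorescence ratio within library mean plus 5 SD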;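 note: higher score means more depolarization so channel activation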
TRPC4 act – opens the mouse TRPC4 cation channel | HEK293 TRPC4beta/mu-opioid, Fluo4 calcium fluorescence; stronger effect = higher value | B-score at 10 µM | actives 0.49% (n = 310,000) | Q9QUQ5 | AID 2237;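 active = B-score above 5 SD of library B-scores, and initial fluorescence ratio not above library mean plus 5 SD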;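 note: positive B-score marks a calcium rise read as TRPC4 activation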
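Incubation: 45 min room-temperature Fluo4 loading, 110 s read / System: HEK293 cells stably co-expressing mouse TRPC4beta and mu-opioid receptor / Signal: Fluo4 fluorescence, kinetic / Control set: buffer (low) and maximal DAMGO (high) / Measure: integrated baseline-normalised fluorescence ratio, converted to per-well B score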
TRPC6 inh – mouse TRPC6 channel inhibition; Q61143; HEK293-TRPC6, membrane potential dye, ACh-evoked depolarization; stronger effect = lower value; B-score at 10 µM; actives 1.1% (n = 310,000);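 active = B-score under library mean minus 3 SD, initial fluorescence not abnormally high, positive integrated signal ratio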;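 note: B-score derived from integrated fluorescence ratio over the kinetic read; more negative B-score means stronger inhibition of depolarization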
TRPC4 spec 2 – second selectivity test of TRPC6 inhibitors: effect on mouse TRPC4; actives 42% (n = 920); HEK293 TRPC4/MOR, membrane potential dye fluorescence; channel activated by saturating DAMGO dose; inhibition, % at 10 µM; shares compounds with TRPC6 inh; AID 2776;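 active = compounds whose fluorescence signal differed from control wells by over 3 SD, either direction, in both duplicate plates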
TRPC4 spec – selectivity of TRPC6 inhibitors: effect on mouse TRPC4 | shares compounds with TRPC6 inh | HEK293 TRPC4/mu-opioid, membrane potential fluorescence | activity change, negative = inhibition, % at 10 µM | actives 61% (n = 920) | AID 2777;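 active = rise or fall in signal beyond 3 SD of buffer-only wells in both replicate plates, either sign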;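 note: integrated kinetic ratio of fluorescence range over baseline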
HEK293 MPD ctr 2-1 – second counter-screen for TRPC6 inhibitors: parental HEK293 cells; shares compounds with TRPC6 inh; parental HEK293 membrane potential dye fluorescence; maximal acetylcholine challenge after compound addition; signal change vs control, % at 10 µM; actives 31% (n = 920); AID 2779;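 active = membrane potential signal moving either way by over 3 SD of the maximum-effect control, in both duplicate plates, meaning non-specific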
HEK293 MPD ctr-1 – checks TRPC6 inhibitor effects in parental HEK293 cells; shares compounds with TRPC6 inh; parental HEK293 membrane potential dye fluorescence; membrane potential signal change, % at 10 µM; actives 60% (n = 920); AID 2780;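 active = membrane potential signal shifting up or down by more than 3 SD of buffer-only wells, on both duplicate plates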
HEK293 MPD ctr-2 – checks TRPC6 modulator effects in parental HEK293 cells; actives 51% (n = 2,400); membrane potential signal change, % at 10 µM; shares compounds with TRPC6 inh; AID 488924; membrane potential dye fluorescence;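 active = membrane potential signal moves up or down beyond 5 SD from buffer-only wells, on both duplicate plates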
HEK293 MPD ctr 2-2 – second counter-screen for TRPC6 modulators: effect in parental HEK293 cells; inhibition, % at 10 µM; actives 14% (n = 2,400); shares compounds with TRPC6 inh; membrane potential dye fluorescence; after compound, maximal acetylcholine stimulation;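 active = membrane potential signal drops by more than 5 SD from the mean control signal, in both duplicate plates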;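 note: plate controls were acetylcholine ECmax control wells for no effect and buffer only wells for full effect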
TRPC4 ctr mod – tests whether TRPC6 modulators also affect mouse TRPC4; shares compounds with TRPC6 inh; HEK293 TRPC4/mu-opioid, membrane potential fluorescence; percent change from control (negative = decrease, positive = increase), % at 10 µM; actives 69% (n = 2,400); AID 488927;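 active = membrane potential signal moved up or down beyond 5 SD of buffer control wells, in both duplicate plates, actives on both sides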;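 note: plate controls were assay buffer wells for no effect and DAMGO maximal-effect wells for full effect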
TRPC4/MOR inh 2 – second selectivity test of TRPC6 modulators against mouse TRPC4 | shares compounds with TRPC6 inh | HEK293 TRPC4/mu-opioid, membrane potential dye fluorescence; stimulated with maximal-effect DAMGO | inhibition, % at 10 µM | actives 55% (n = 2,400) | AID 488928;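 active = drop in membrane potential signal beyond 5 SD of the control wells in both duplicate plates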;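 note: TRPC4 counter screen for TRPC6 hits run under conditions tuned for TRPC6 not TRPC4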
TRPC6 block conf – confirmation of mouse TRPC6 inhibitors | shares compounds with TRPC6 inh | HEK293-TRPC6, membrane potential dye, ACh-evoked depolarization | inhibition, % at 10 µM | actives 43% (n = 3,300) | AID 488960;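 active = fluorescence ratio falls more than 5 SD below the full-stimulation control mean, in both duplicate runs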;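 note: integrated fluorescence ratio of peak minus minimum over baseline after agonist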
TRPC6 act confirm – confirmation of mouse TRPC6 activators. activation, % at 10 µM. AID 488961. actives 11% (n = 2,800). HEK293-TRPC6 membrane potential dye fluorescence, FDSS. shares compounds with TRPC6 inh;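 active = ratio signal rise beyond 5 SD above unstimulated control wells' mean, seen in both duplicate runs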;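 note: plate controls were buffer EC0 wells for no effect and acetylcholine ECmax response for full effect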
* hit, by the source's call. Rows were chosen to be rich in hits. Some 2.3% of all compounds tested hit in one or more screens of this group.

Cc1ccc(C(O)c2nc3ccccc3n2C)cc1 (stereo not given) was read as TRPC4 inh inactive, TRPC4 PAM inactive, TRPC6 activator inactive, TRPC4 act inactive and TRPC6 inh inactive.
`CCN(CC)CCC#CC(O)(c1ccccc1)c1ccccc1` gave TRPC4 inh inactive, TRPC4 PAM inactive, TRPC6 activator inactive, TRPC4 act inactive, TRPC6 inh -8.85*, TRPC4 spec 2 inactive, TRPC4 spec 6.4%*, HEK293 MPD ctr 2-1 -9.0%*, HEK293 MPD ctr-1 8.6%* and TRPC6 block conf 63.1%*.
CC(=O)c1cnc(Nc2nc(C)c3ccccc3n2)nc1C was read as TRPC4 inh inactive, TRPC4 PAM inactive, TRPC6 activator inactive, TRPC4 act inactive and TRPC6 inh inactive.
For CCN(CC)CC#CCOC(=O)C(O)(c1ccccc1)C1CCCCC1 (stereo not given) the results were TRPC4 inh inactive, TRPC4 PAM inactive, TRPC6 activator inactive, TRPC4 act inactive, TRPC6 inh -6.43*, HEK293 MPD ctr-2 121.0%*, HEK293 MPD ctr 2-2 97.0%*, TRPC4 ctr mod 26.0%*, TRPC4/MOR inh 2 inactive and TRPC6 block conf 81.0%*.
For Cc1c(Cc2ccccc2)c(NCCCO)n2c(nc3ccccc32)c1C#N the results were TRPC4 inh inactive, TRPC4 PAM inactive, TRPC6 activator inactive, TRPC4 act inactive and TRPC6 inh inactive.
`Cc1ccc2c(c1)sc(-c1ccc(N(C)C)cc1)[n+]2C` gave TRPC4 inh inactive, TRPC4 PAM inactive, TRPC6 activator inactive, TRPC4 act inactive, TRPC6 inh -5.55*, HEK293 MPD ctr-2 inactive, HEK293 MPD ctr 2-2 84.5%*, TRPC4 ctr mod inactive, TRPC4/MOR inh 2 inactive, TRPC6 block conf 56.5%* and TRPC6 act confirm inactive.
Screening Cc1coc2cc3oc(=O)c(CCC(=O)NCC(=O)O)c(C)c3cc12 returned TRPC4 inh inactive, TRPC4 PAM inactive, TRPC6 activator inactive, TRPC4 act inactive and TRPC6 inh inactive.
`Cc1cc2c(s1)Nc1ccccc1N=C2N1CCN(C)CC1` gave TRPC4 inh inactive, TRPC4 PAM inactive, TRPC6 activator inactive, TRPC4 act inactive, TRPC6 inh -6.04*, HEK293 MPD ctr-2 inactive, HEK293 MPD ctr 2-2 inactive, TRPC4 ctr mod inactive, TRPC4/MOR inh 2 inactive, TRPC6 block conf 58.5%* and TRPC6 act confirm inactive.
Screening COC(=O)Cc1sc(-c2ccccn2)nc1-c1ccccc1 returned TRPC4 inh inactive, TRPC4 PAM inactive, TRPC6 activator inactive, TRPC4 act inactive, TRPC6 inh -5.66*, HEK293 MPD ctr-2 inactive, HEK293 MPD ctr 2-2 inactive, TRPC4 ctr mod 12.5%*, TRPC4/MOR inh 2 inactive, TRPC6 block conf inactive and TRPC6 act confirm inactive.
C/C(=N\NC(=O)C1CC1)c1ccccc1Br was read as TRPC4 inh inactive, TRPC4 PAM inactive, TRPC6 activator inactive, TRPC4 act inactive and TRPC6 inh inactive.
For CCN1CCCC1CNC(=O)c1cc(OC)c(OC)c(OC)c1 (stereo not given) the results were TRPC4 inh inactive, TRPC4 PAM inactive, TRPC6 activator inactive, TRPC4 act inactive and TRPC6 inh inactive.
Cc1ccc(-n2c(-c3ccc(Cl)cc3)c[n+]3c2CCC3)cc1 was read as TRPC4 inh inactive, TRPC4 PAM inactive, TRPC6 activator inactive, TRPC4 act inactive, TRPC6 inh -5.23*, HEK293 MPD ctr-2 inactive, HEK293 MPD ctr 2-2 inactive, TRPC4 ctr mod inactive, TRPC4/MOR inh 2 46.0%*, TRPC6 block conf inactive and TRPC6 act confirm inactive.
For COc1ccc(C(=O)N/N=C(\C)CC(=O)Nc2cccc(C(F)(F)F)c2)cc1 the results were TRPC4 inh inactive, TRPC4 PAM inactive, TRPC6 activator inactive, TRPC4 act inactive and TRPC6 inh inactive.
O=C(CCCOc1ccc(Cl)cc1Cl)N1CCN(c2ccccn2)CC1 was read as TRPC4 inh inactive, TRPC4 PAM inactive, TRPC6 activator inactive, TRPC4 act inactive, TRPC6 inh -9.34*, TRPC4 spec 2 inactive, TRPC4 spec 0.1%*, HEK293 MPD ctr 2-1 inactive, HEK293 MPD ctr-1 1.5%* and TRPC6 block conf inactive.
Screening CCN(CC)CCNC(=S)Nc1ccc2nc3n(c(=O)c2c1)CCCCC3 returned TRPC4 inh inactive, TRPC4 PAM inactive, TRPC6 activator inactive, TRPC4 act inactive and TRPC6 inh inactive.
`Cc1cc(C)n2nc(C(=O)Nc3ccc(S(=O)(=O)N(C)C)cc3)nc2n1` gave TRPC4 inh inactive, TRPC4 PAM inactive, TRPC6 activator inactive, TRPC4 act inactive, TRPC6 inh -5.98*, HEK293 MPD ctr-2 -247.0%*, HEK293 MPD ctr 2-2 inactive, TRPC4 ctr mod -41.0%*, TRPC4/MOR inh 2 36.0%*, TRPC6 block conf inactive and TRPC6 act confirm inactive.
